Experimental data reported in ChEMBL document CHEMBL4251638, “Amino acid conjugated antimicrobial drugs: Synthesis, lipophilicity- activity relationship, antibacterial and urease inhibition activity” (Eur J Med Chem, 2018).
In brackets after ≈: the same amount, converted by molar mass. Activity calls are given as the source filed them. The calls are words filed in the database; no cut-off is given here.

What was measured:
[1] = Inhibition of Bacillus pasteurii urease using urea as substrate measured after 20 mins by phenol reagent based assay; design: species or system Sporosarcina pasteurii
How it was run: (§1)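 Indophenol method. Enzyme incubated with compound in buffer containing 100 mM urea at 30 °C for 20 min. Phenol reagent (1% w/v phenol, 0.005% w/v sodium nitroprusside) then alkali reagent (0.5% w/v NaOH, 0.1% v/v […]) added. Absorbance read at 630 nm as change per min. Thiourea was the reference inhibitor.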

[2] = tested on: Pseudomonas aeruginosa; test: Antibacterial activity against Pseudomonas aeruginosa ATCC 15442 after overnight incubation by microbroth dilution method; assay type: functional
How it was run: (§2)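 Strains grown on nutrient agar, 37°C, 24 h. Inoculum from colony in nutrient broth, 24 h at 37°C, adjusted to McFarland 0.5, about 5 × 10^4 CFU/ml per well. DMSO stocks (4 mg/mL) serially diluted in nutrient broth to final 256 to 0.16 µg/mL. Incubated overnight at 37°C. MIC90 is the lowest concentration inhibiting growth. DMSO 1% final as negative control. Run in triplicate.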

[3] = tested on: Staphylococcus aureus; test: Antibacterial activity against Staphylococcus aureus ATCC 6538 after overnight incubation by microbroth dilution method; assay type: functional; how it was run: as §2
[4] = tested on: Salmonella typhimurium; test: Antibacterial activity against Salmonella typhimurium ATCC 14028 after overnight incubation by microbroth dilution method; assay type: functional, Salmonella enterica subsp. enterica serovar Typhimurium; conditions: Salmonella enterica
[5] = tested on: Escherichia coli; test: Antibacterial activity against Escherichia coli ATCC 25922 after overnight incubation by microbroth dilution method; assay type: functional; how it was run: as §2
[6] = tested on: Bacillus spizizenii; test: Antibacterial activity against Bacillus subtilis ATCC 6633 after overnight incubation by microbroth dilution method; assay type: functional; how it was run: as §2
[7] = tested on: Salmonella typhimurium; conditions: Salmonella enterica subsp. enterica serovar Typhimurium; ATCC 14028
[8] = tested on: Sporosarcina pasteurii; test: Inhibition of Bacillus pasteurii urease using urea as substrate measured after 20 mins by phenol reagent based assay relative to control; how it was run: as §1

| Compound | IC50 [1] | MIC90 [2] | MIC90 [3] | MIC90 [4] | MIC90 [5] | MIC90 [6] | MIC90 [7] | inhibition [8] |
| --- | --- | --- | --- | --- | --- | --- | --- | --- |
| NC(N)=S [THIOUREA] | 21 µM | – | – | – | – | – | – | – |
| COc1nc(OCCn2c([N+](=O)[O-])cnc2C)nc(OC(=O)C(N)Cc2ccccc2)n1 (configuration not stated) | 11.4 µM | 9 µM (≈ 3.99 µg/mL) | 24 µM (≈ 10.6 µg/mL) | 18 µM (≈ 7.98 µg/mL) | 7.4 µM (≈ 3.28 µg/mL) | 18 µM (≈ 7.98 µg/mL) | – | – |
| COc1cc(Cc2cnc(N)nc2NC(=O)C(N)C(C)C)cc(OC)c1OC (configuration not stated) | 52.4 µM | 137 µM (≈ 53.3 µg/mL) | 82.2 µM (≈ 32 µg/mL) | 219 µM (≈ 85.3 µg/mL) | 164 µM (≈ 64 µg/mL) | 68.3 µM (≈ 26.6 µg/mL) | – | – |
| CC(C)C(N)C(=O)NNC(=O)c1ccncc1 (configuration not stated) | 48.6 µM | inactive | inactive | – | inactive | inactive | inactive | – |
| Cc1ncc([N+](=O)[O-])n1CCO | – | inactive | inactive | – | inactive | inactive | – | 13% |
| O=C(O)c1cn(C2CC2)c2cc(N3CCNCC3)c(F)cc2c1=O [CIPROFLOXACIN] | – | 30.2 µM (≈ 10 µg/mL) | 30.2 µM (≈ 10 µg/mL) | – | 30.2 µM (≈ 10 µg/mL) | 30.2 µM (≈ 10 µg/mL) | – | – |
| COc1nc(Nc2nc(N)ncc2Cc2cc(OC)c(OC)c(OC)c2)nc(OC(=O)C(N)C(C)C)n1 (configuration not stated) | 19.3 µM | 51.7 µM (≈ 26.6 µg/mL) | 166 µM (≈ 85.3 µg/mL) | 82.8 µM (≈ 42.6 µg/mL) | 62.2 µM (≈ 32 µg/mL) | 124 µM (≈ 64 µg/mL) | – | – |
| NC(Cc1ccccc1)C(=O)NNC(=O)c1ccncc1 (configuration not stated) | 21.1 µM | inactive | inactive | – | inactive | inactive | inactive | – |
| COc1nc(NNC(=O)c2ccncc2)nc(OC(=O)C(N)Cc2ccccc2)n1 (configuration not stated) | 31 µM | 65 µM (≈ 26.6 µg/mL) | 104 µM (≈ 42.6 µg/mL) | 78 µM (≈ 31.9 µg/mL) | 52 µM (≈ 21.3 µg/mL) | 156 µM (≈ 63.9 µg/mL) | – | – |
| COc1nc(OC(=O)C(N)Cc2ccccc2)nc(Oc2c(OC)cc(Cc3cnc(N)nc3N)cc2OC)n1 (configuration not stated) | 8.33 µM | 6 µM (≈ 3.29 µg/mL) | 12 µM (≈ 6.58 µg/mL) | 7.3 µM (≈ 4 µg/mL) | 3.6 µM (≈ 1.97 µg/mL) | 19.3 µM (≈ 10.6 µg/mL) | – | – |
| COc1nc(NNC(=O)c2ccncc2)nc(OC(=O)C(N)Cc2c[nH]c3ccccc23)n1 (configuration not stated) | 37.3 µM | 60 µM (≈ 26.9 µg/mL) | 47.5 µM (≈ 21.3 µg/mL) | 36 µM (≈ 16.1 µg/mL) | 36 µM (≈ 16.1 µg/mL) | 71 µM (≈ 31.8 µg/mL) | – | – |
| CC[C@H]1OC(=O)[C@H](C)[C@@H](O[C@H]2C[C@@](C)(OC)[C@@H](O)[C@H](C)O2)[C@H](C)[C@@H](O[C@@H]2O[C@H](C)C[C@H](N(C)C)[C@H]2O)[C@](C)(O)C[C@@H](C)/C(=N\OCOCCOC)[C@H](C)[C@@H](O)[C@]1(C)O [ROXITHROMYCIN] | – | 0.3 µM (≈ 0.251 µg/mL) | 0.6 µM (≈ 0.502 µg/mL) | – | 0.6 µM (≈ 0.502 µg/mL) | 0.6 µM (≈ 0.502 µg/mL) | – | – |
| COc1nc(NNC(=O)c2ccncc2)nc(OC(=O)C(N)C(C)C)n1 (configuration not stated) | 29.3 µM | 74 µM (≈ 26.7 µg/mL) | 118 µM (≈ 42.6 µg/mL) | 74 µM (≈ 26.7 µg/mL) | 59 µM (≈ 21.3 µg/mL) | 177 µM (≈ 64 µg/mL) | – | – |
| COc1nc(OCCn2c([N+](=O)[O-])cnc2C)nc(OC(=O)C(N)Cc2c[nH]c3ccccc23)n1 (configuration not stated) | 16.3 µM | 4 µM (≈ 1.93 µg/mL) | 16.5 µM (≈ 7.96 µg/mL) | 6.8 µM (≈ 3.28 µg/mL) | 2 µM (≈ 0.965 µg/mL) | 13 µM (≈ 6.27 µg/mL) | – | – |
| Cc1ncc([N+](=O)[O-])n1CCOC(=O)C(N)Cc1c[nH]c2ccccc12 (configuration not stated) | 13.6 µM | 119 µM (≈ 42.6 µg/mL) | 179 µM (≈ 64 µg/mL) | 89.5 µM (≈ 32 µg/mL) | 74.4 µM (≈ 26.6 µg/mL) | 239 µM (≈ 85.4 µg/mL) | – | – |
| COc1nc(OCCn2c([N+](=O)[O-])cnc2C)nc(OC(=O)C(N)C(C)C)n1 (configuration not stated) | 19.5 µM | 54 µM (≈ 21.4 µg/mL) | 81 µM (≈ 32 µg/mL) | 81 µM (≈ 32 µg/mL) | 67.3 µM (≈ 26.6 µg/mL) | 81 µM (≈ 32 µg/mL) | – | – |
| COc1nc(OC(=O)C(N)Cc2c[nH]c3ccccc23)nc(Oc2c(OC)cc(Cc3cnc(N)nc3N)cc2OC)n1 (configuration not stated) | 11.5 µM | 1.4 µM (≈ 0.823 µg/mL) | 3.4 µM (≈ 2 µg/mL) | 2.3 µM (≈ 1.35 µg/mL) | 1.1 µM (≈ 0.646 µg/mL) | 6.8 µM (≈ 4 µg/mL) | – | – |
| Cc1ncc([N+](=O)[O-])n1CCOC(=O)C(N)Cc1ccccc1 (configuration not stated) | 27.4 µM | 268 µM (≈ 85.3 µg/mL) | 50.3 µM (≈ 16 µg/mL) | 201 µM (≈ 64 µg/mL) | 201 µM (≈ 64 µg/mL) | 83.6 µM (≈ 26.6 µg/mL) | – | – |
| COc1cc(Cc2cnc(N)nc2NC(=O)C(N)Cc2c[nH]c3ccccc23)cc(OC)c1OC (configuration not stated) | 35.1 µM | 67.1 µM (≈ 32 µg/mL) | 134 µM (≈ 64 µg/mL) | 55.8 µM (≈ 26.6 µg/mL) | 67.1 µM (≈ 32 µg/mL) | 224 µM (≈ 107 µg/mL) | – | – |
| Cc1ncc([N+](=O)[O-])n1CCOC(=O)C(N)C(C)C (configuration not stated) | 29.5 µM | 474 µM (≈ 128 µg/mL) | 118 µM (≈ 32 µg/mL) | 632 µM (≈ 171 µg/mL) | 473 µM (≈ 128 µg/mL) | 158 µM (≈ 42.7 µg/mL) | – | – |
| NNC(=O)c1ccncc1 | – | inactive | inactive | – | inactive | inactive | inactive | – |
| COc1nc(Nc2nc(N)ncc2Cc2cc(OC)c(OC)c(OC)c2)nc(OC(=O)C(N)Cc2c[nH]c3ccccc23)n1 (configuration not stated) | 12 µM | 53.2 µM (≈ 32 µg/mL) | 213 µM (≈ 128 µg/mL) | 53.2 µM (≈ 32 µg/mL) | 53.2 µM (≈ 32 µg/mL) | 213 µM (≈ 128 µg/mL) | – | – |
| COc1nc(Nc2nc(N)ncc2Cc2cc(OC)c(OC)c(OC)c2)nc(OC(=O)C(N)Cc2ccccc2)n1 (configuration not stated) | 13.8 µM | 28.4 µM (≈ 16 µg/mL) | 303 µM (≈ 171 µg/mL) | 56.8 µM (≈ 32 µg/mL) | 47.3 µM (≈ 26.6 µg/mL) | 228 µM (≈ 128 µg/mL) | – | – |
| COc1cc(Cc2cnc(N)nc2NC(=O)C(N)Cc2ccccc2)cc(OC)c1OC (configuration not stated) | 31.3 µM | 73.1 µM (≈ 32 µg/mL) | 244 µM (≈ 107 µg/mL) | 97.4 µM (≈ 42.6 µg/mL) | 73.1 µM (≈ 32 µg/mL) | 244 µM (≈ 107 µg/mL) | – | – |
| COc1cc(Cc2cnc(N)nc2N)cc(OC)c1OC [TRIMETHOPRIM] | – | – | 22.7 µM (≈ 6.59 µg/mL) | – | 55.1 µM (≈ 16 µg/mL) | – | – | – |
| COc1nc(OC(=O)C(N)C(C)C)nc(Oc2c(OC)cc(Cc3cnc(N)nc3N)cc2OC)n1 (configuration not stated) | 6.23 µM | 6.6 µM (≈ 3.3 µg/mL) | 10.6 µM (≈ 5.31 µg/mL) | 15.9 µM (≈ 7.96 µg/mL) | 6.6 µM (≈ 3.3 µg/mL) | 7.9 µM (≈ 3.95 µg/mL) | – | – |
| NC(Cc1c[nH]c2ccccc12)C(=O)NNC(=O)c1ccncc1 (configuration not stated) | 37 µM | 660 µM (≈ 213 µg/mL) | 98.9 µM (≈ 32 µg/mL) | 792 µM (≈ 256 µg/mL) | 528 µM (≈ 171 µg/mL) | 98.9 µM (≈ 32 µg/mL) | – | – |
